According to ChEMBL document CHEMBL3351833, “Synthesis and Biological Evaluation of Pyrazolo[1,5-a]pyrimidine Compounds as Potent and Selective Pim-1 Inhibitors” (ACS Med Chem Lett, 2015):

What was measured:
[1] = target: Serine/threonine-protein kinase pim-2 (Homo sapiens, UniProt Q9P1W9); experiment: Inhibition of Pim2 (unknown origin) using luciferase-luciferin based ATP detection reagent by Kinase-Glo assay; settings: read-out: IC50
[2] = target: T1, Receptor-type tyrosine-protein kinase FLT3 (Homo sapiens, UniProt P36888); experiment: Inhibition of human Flt3 (unknown origin)
T1 sequence (P36888 whole entry): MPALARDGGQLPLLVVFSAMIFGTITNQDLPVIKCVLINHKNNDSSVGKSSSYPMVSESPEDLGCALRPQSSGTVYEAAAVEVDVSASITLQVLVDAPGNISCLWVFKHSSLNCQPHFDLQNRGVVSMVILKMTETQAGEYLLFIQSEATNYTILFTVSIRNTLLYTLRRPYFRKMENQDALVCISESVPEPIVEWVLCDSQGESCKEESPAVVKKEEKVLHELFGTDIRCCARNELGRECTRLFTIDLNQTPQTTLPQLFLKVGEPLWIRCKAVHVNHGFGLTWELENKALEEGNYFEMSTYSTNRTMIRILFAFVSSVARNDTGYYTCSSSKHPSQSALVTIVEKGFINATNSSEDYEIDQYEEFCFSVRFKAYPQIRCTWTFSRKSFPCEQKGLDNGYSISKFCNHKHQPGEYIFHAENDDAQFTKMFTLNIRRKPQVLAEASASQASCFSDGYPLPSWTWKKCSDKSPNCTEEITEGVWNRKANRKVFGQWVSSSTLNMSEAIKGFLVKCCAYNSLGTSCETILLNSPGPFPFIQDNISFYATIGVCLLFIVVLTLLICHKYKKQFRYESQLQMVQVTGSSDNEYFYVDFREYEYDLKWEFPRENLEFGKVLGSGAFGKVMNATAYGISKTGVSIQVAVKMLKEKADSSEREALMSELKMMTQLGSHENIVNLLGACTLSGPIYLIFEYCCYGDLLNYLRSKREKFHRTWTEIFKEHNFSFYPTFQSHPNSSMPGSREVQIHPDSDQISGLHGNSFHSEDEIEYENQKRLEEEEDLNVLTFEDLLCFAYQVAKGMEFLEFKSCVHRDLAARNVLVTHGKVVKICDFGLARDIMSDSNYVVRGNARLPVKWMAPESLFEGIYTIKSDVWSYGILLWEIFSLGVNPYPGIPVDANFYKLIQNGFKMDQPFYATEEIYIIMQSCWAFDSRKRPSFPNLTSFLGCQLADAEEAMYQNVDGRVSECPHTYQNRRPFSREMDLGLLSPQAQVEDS

[3] = target: T2, Serine/threonine-protein kinase pim-1 (Homo sapiens, UniProt P11309); experiment: Inhibition of Pim1 (unknown origin) using luciferase-luciferin based ATP detection reagent by Kinase-Glo assay; settings: read-out: IC50
Target sequence in this assay (P11309 whole entry): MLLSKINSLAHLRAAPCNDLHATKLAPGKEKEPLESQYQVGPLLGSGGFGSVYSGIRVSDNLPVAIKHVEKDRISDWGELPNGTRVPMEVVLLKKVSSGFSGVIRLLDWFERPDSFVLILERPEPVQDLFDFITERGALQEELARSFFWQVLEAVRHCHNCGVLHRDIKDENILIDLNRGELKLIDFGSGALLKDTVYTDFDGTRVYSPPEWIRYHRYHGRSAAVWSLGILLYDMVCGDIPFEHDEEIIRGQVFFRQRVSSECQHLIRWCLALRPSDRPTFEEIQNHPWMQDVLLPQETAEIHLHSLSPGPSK

[4] = target: Voltage-gated inwardly rectifying potassium channel KCNH2 (Homo sapiens, UniProt Q12809); experiment: Inhibition of human ERG expressed in CHO cells by automated patch clamp method; format: cell-based
[5] = target: Receptor-type tyrosine-protein kinase FLT3 (Homo sapiens) (UniProt P36888); settings: 1 uM
[6] = target: Tyrosine-protein kinase Yes (Homo sapiens) (UniProt P07947); experiment: Inhibition of YES1 (unknown origin) at 1 uM
[7] = target: T3, Muscle, skeletal receptor tyrosine-protein kinase (Homo sapiens) (UniProt O15146); experiment: Inhibition of MUSK (unknown origin) at 1 uM
T3 sequence (whole entry): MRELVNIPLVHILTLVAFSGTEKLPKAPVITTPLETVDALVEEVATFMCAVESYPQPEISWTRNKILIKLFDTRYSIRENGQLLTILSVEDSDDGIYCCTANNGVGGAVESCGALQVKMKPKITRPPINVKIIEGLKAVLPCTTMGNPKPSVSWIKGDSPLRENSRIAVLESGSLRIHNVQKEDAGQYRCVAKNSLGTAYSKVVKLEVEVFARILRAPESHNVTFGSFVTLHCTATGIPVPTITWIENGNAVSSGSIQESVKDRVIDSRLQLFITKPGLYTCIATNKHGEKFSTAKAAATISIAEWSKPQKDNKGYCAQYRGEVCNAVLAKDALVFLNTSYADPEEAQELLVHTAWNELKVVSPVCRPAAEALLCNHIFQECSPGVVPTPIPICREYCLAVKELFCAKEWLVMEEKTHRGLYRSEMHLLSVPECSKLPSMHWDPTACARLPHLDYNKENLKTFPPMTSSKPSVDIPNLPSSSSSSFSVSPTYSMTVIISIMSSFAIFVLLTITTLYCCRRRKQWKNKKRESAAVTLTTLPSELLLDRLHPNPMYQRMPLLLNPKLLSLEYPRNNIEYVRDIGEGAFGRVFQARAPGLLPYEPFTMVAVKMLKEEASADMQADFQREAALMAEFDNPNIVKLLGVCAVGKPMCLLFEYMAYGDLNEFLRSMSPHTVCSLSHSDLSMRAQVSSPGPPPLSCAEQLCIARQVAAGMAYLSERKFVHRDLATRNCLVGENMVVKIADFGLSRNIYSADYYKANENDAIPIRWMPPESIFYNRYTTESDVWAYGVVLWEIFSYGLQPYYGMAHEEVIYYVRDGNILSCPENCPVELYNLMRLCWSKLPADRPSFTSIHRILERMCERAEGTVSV

[8] = Growth inhibition of human HSC3 cells after 24 hrs by Clonogenic cell survival assay; format: functional, cell-based; settings: HSC-3, 24 h
How it was run: (§1)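 Two-dimensional colony formation (clonogenic survival) of human UM-UC-3 bladder carcinoma and HSC-3 oral squamous carcinoma cells, assessing the cytostatic effect on colony growth.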

[9] = target: Tyrosine-protein kinase Fyn (Homo sapiens) (UniProt P06241); experiment: Inhibition of FYN (unknown origin) at 1 uM
[10] = target: NT-3 growth factor receptor (Homo sapiens) (UniProt Q16288); experiment: Inhibition of TRKC (unknown origin) at 1 uM
[11] = target: Homeodomain-interacting protein kinase 2 (Homo sapiens) (UniProt Q9H2X6); experiment: Inhibition of HIPK2 (unknown origin) at 1 uM
[12] = target: Proto-oncogene tyrosine-protein kinase Src (Homo sapiens) (UniProt P12931); experiment: Inhibition of c-Src (unknown origin) at 1 uM
[13] = target: Macrophage colony-stimulating factor 1 receptor (Homo sapiens) (UniProt P07333); experiment: Inhibition of FMS (unknown origin) at 1 uM
[14] = target: T4, Homeodomain-interacting protein kinase 4 (Homo sapiens) (UniProt Q8NE63); experiment: Inhibition of HIPK4 (unknown origin) at 1 uM
T4 sequence (whole entry): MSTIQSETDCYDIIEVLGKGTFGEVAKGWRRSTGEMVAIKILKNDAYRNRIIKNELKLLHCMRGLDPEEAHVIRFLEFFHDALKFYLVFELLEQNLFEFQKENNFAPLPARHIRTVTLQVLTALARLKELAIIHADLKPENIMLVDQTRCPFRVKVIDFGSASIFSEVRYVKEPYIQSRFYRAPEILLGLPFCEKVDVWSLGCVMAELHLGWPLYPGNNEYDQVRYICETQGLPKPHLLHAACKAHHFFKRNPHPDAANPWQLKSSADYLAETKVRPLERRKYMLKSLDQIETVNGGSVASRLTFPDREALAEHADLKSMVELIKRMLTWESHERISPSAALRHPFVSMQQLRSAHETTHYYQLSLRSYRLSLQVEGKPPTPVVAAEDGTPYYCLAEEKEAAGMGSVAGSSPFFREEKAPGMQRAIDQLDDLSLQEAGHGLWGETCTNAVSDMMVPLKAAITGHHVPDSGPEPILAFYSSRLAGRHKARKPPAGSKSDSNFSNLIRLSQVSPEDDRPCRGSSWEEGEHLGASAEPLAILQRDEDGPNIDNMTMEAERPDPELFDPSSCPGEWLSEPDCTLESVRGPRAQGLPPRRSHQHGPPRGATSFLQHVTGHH

[15] = target: High affinity nerve growth factor receptor (Homo sapiens) (UniProt P04629); experiment: Inhibition of TRKA (unknown origin) at 1 uM
[16] = target: BDNF/NT-3 growth factors receptor (Homo sapiens) (UniProt Q16620); experiment: Inhibition of TRKB (unknown origin) at 1 uM
[17] = Growth inhibition of human UM-UC-3 cells after 24 hrs by Clonogenic cell survival assay; format: functional, cell-based; settings: UMUC3, 24 h; how it was run: as §1
[18] = target: T2, Serine/threonine-protein kinase pim-1; experiment: Inhibition of Pim1 (unknown origin) using luciferase-luciferin based ATP detection reagent at 1 uM by Kinase-Glo assay
[19] = target: Tyrosine-protein kinase Lck (Homo sapiens) (UniProt P06239); experiment: Inhibition of LCK (unknown origin) at 1 uM
[20] = target: T5, Serine/threonine-protein kinase haspin (Homo sapiens) (UniProt Q8TF76); experiment: Inhibition of Haspin (unknown origin) at 1 uM
T5 sequence (whole entry): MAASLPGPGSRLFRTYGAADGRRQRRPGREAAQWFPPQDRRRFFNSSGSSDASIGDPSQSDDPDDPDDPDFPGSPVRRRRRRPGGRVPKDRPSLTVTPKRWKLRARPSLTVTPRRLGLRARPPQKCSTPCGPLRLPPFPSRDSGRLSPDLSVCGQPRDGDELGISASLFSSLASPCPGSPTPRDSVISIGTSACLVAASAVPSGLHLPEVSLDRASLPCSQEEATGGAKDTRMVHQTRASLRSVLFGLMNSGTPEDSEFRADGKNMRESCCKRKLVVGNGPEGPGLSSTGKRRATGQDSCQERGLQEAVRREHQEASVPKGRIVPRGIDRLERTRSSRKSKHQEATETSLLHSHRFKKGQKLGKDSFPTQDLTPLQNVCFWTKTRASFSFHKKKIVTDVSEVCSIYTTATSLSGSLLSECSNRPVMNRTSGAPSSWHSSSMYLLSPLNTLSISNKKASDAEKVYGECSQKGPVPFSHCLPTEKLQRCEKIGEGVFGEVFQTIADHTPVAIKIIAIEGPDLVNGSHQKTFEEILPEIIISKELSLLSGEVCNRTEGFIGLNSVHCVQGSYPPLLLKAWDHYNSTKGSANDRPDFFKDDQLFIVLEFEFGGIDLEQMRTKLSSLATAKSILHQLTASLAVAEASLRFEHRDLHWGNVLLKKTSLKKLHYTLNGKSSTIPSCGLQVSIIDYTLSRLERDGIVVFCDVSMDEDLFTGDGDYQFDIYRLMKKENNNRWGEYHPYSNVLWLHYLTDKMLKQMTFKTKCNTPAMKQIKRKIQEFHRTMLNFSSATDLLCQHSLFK

[21] = target: Casein kinase II subunit alpha (Homo sapiens) (UniProt P68400); experiment: Inhibition of CK2a (unknown origin) at 1 uM
[22] = target: Tyrosine-protein kinase JAK2 (Homo sapiens) (UniProt O60674); experiment: Inhibition of JAK2 (unknown origin) at 1 uM

Serine/threonine-protein kinase pim-2, sequence (Q9P1W9 whole entry): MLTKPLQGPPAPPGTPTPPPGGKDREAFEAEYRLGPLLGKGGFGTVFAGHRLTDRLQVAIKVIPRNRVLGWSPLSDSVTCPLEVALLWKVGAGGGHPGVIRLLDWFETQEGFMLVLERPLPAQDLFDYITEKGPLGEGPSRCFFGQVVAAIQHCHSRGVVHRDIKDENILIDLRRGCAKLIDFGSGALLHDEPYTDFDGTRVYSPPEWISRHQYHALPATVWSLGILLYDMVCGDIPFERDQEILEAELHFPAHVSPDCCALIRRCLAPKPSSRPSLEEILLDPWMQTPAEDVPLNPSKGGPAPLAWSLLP
Voltage-gated inwardly rectifying potassium channel KCNH2, sequence (Q12809 whole entry): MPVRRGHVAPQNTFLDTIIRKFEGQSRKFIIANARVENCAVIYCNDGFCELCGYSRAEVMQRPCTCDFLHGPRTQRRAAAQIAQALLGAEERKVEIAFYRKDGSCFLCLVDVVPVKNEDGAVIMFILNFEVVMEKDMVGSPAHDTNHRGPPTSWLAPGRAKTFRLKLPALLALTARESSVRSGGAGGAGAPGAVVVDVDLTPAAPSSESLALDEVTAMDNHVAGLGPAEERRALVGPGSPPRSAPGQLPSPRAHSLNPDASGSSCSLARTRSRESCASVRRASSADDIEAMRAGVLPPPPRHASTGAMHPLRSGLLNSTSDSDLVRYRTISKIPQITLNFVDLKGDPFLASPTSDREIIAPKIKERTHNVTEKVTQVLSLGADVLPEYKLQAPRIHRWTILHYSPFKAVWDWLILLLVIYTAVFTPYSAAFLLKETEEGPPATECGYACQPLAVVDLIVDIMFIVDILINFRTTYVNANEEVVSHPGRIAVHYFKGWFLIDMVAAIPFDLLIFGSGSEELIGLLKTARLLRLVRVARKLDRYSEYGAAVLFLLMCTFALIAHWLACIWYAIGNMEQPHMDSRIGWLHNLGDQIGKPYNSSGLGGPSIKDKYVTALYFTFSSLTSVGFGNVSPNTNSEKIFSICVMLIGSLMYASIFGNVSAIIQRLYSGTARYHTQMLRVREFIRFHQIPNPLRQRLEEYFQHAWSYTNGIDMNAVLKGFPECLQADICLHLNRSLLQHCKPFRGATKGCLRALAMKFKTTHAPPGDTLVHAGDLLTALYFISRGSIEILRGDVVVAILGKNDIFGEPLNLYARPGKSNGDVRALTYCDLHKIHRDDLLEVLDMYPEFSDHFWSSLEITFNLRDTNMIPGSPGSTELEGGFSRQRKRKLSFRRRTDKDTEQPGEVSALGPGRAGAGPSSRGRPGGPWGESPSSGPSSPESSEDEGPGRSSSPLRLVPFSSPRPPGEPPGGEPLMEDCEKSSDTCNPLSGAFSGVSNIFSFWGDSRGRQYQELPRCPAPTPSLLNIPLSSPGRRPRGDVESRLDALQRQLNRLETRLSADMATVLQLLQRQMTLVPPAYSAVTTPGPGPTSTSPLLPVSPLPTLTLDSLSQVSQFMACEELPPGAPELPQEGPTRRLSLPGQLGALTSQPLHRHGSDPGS
Tyrosine-protein kinase Fyn (Homo sapiens), sequence (P06241 2-537 limits assumed): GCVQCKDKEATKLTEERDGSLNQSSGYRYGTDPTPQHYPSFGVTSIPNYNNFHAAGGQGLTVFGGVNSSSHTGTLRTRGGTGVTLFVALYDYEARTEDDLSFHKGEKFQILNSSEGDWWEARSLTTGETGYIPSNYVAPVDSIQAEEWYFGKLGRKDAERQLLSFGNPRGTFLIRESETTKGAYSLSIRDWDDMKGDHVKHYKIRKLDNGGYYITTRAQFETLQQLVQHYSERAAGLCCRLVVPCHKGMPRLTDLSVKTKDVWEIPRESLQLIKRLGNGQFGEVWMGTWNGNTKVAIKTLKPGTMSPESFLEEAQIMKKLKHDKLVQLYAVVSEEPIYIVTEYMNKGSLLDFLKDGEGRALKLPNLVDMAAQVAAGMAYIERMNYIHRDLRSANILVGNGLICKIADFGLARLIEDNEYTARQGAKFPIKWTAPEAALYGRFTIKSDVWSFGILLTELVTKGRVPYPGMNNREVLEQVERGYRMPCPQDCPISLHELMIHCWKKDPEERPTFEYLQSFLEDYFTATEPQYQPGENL
Macrophage colony-stimulating factor 1 receptor (Homo sapiens), sequence (P07333 whole entry): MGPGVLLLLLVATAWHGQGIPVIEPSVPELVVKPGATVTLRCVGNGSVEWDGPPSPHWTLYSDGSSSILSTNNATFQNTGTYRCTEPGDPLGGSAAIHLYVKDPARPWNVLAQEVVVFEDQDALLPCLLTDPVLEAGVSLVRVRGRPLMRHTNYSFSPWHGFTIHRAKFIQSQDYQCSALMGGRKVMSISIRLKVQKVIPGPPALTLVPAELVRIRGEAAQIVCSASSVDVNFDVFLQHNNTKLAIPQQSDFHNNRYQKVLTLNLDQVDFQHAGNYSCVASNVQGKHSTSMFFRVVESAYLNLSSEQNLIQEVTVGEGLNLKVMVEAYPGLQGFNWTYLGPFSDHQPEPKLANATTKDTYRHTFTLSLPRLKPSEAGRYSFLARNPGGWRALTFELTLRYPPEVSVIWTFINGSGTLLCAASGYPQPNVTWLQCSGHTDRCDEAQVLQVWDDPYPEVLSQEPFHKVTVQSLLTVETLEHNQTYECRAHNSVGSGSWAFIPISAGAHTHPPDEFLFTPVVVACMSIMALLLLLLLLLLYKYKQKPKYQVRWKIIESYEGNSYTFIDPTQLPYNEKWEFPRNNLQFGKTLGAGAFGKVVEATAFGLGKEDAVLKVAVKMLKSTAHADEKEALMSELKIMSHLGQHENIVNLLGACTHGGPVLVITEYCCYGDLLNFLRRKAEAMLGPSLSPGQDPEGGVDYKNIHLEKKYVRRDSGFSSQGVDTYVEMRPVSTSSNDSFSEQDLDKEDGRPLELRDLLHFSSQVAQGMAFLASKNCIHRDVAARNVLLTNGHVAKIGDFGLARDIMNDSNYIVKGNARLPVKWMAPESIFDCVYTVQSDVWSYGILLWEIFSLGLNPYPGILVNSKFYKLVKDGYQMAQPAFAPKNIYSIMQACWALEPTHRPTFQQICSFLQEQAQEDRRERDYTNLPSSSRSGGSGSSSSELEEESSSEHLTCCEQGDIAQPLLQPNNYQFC
NT-3 growth factor receptor (Homo sapiens), sequence (Q16288 32-839 limits assumed): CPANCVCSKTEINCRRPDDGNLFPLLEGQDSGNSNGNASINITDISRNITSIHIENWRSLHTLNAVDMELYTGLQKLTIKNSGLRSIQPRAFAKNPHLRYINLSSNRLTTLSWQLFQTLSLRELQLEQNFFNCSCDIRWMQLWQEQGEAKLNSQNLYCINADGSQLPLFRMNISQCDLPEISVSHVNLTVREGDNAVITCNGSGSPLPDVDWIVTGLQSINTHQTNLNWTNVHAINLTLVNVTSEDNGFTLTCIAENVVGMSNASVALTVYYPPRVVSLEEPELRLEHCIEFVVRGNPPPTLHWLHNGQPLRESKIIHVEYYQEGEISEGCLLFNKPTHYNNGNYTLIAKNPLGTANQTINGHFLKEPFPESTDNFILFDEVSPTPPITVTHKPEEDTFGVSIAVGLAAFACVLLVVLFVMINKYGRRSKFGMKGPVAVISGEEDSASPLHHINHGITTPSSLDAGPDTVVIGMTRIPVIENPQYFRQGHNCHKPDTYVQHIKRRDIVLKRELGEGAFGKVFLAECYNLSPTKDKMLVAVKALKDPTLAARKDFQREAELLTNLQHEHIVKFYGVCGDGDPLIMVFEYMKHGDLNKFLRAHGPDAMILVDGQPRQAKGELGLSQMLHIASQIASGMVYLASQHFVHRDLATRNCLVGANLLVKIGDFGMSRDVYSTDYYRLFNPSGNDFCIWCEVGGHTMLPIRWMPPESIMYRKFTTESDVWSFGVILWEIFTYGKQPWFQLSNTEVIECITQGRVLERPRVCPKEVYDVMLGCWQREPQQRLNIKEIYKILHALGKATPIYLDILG
High affinity nerve growth factor receptor (Homo sapiens), sequence (P04629 33-796 limits assumed): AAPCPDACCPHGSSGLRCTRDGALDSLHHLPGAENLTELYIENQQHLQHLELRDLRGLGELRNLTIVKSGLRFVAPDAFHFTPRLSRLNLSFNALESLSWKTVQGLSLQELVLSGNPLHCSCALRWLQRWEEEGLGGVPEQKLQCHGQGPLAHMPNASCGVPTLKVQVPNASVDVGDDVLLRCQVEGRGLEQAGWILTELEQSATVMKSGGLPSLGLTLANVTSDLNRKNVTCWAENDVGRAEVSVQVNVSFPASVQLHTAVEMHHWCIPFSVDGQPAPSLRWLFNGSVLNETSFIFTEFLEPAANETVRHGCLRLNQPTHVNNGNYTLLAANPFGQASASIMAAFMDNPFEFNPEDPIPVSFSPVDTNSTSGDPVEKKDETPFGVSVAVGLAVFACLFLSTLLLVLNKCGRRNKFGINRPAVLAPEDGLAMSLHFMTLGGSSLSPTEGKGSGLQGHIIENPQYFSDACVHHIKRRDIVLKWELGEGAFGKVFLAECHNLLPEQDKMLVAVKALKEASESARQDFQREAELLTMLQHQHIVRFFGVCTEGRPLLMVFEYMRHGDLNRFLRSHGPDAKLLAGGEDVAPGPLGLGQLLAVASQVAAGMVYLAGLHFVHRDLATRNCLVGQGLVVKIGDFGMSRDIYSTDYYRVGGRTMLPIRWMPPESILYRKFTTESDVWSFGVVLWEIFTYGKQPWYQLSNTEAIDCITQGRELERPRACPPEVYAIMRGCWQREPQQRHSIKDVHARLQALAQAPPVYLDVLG

What does the source list for `O[C@H]1CC[C@H](Nc2ccn3ncc(-c4cccc(OC(F)(F)F)c4)c3n2)CC1`?
IC50 [1]: 269 nM; IC50 [2]: 157 nM

Which IC50 [1] does the source give for `O[C@H]1CC[C@H](Nc2ccn3ncc(-c4cccc(Cl)c4)c3n2)CC1` here?
Its IC50 is 506 nM.

For `Clc1cccc(-c2cnn3ccc(NCC4CCOCC4)nc23)c1`, which IC50 [1] is on record?
The IC50 was 1640 nM.

With `C[C@]1(O)CC[C@H](Nc2ccn3ncc(-c4cccc(Cl)c4)c3n2)CC1` as the compound, how does the IC50 [1] read?
Its IC50 is 1260 nM.

Which IC50 [1] does the source give for `CN1CCC(CNc2ccn3ncc(-c4cccc(OC(F)(F)F)c4)c3n2)CC1` here?
Its IC50 is 1490 nM.

Which IC50 [1] does the source give for `CO[C@H]1CC[C@H](Nc2ccn3ncc(-c4cccc(OC(F)(F)F)c4)c3n2)CC1` here?
Its IC50 is 3620 nM.

For `O=S1(=O)CCC(CNc2ccn3ncc(-c4cccc(Cl)c4)c3n2)CC1`, which IC50 [1] is on record?
Its IC50 is 2070 nM.

For `FC(F)(F)Oc1cccc(-c2cnn3ccc(NCC4CCOCC4)nc23)c1`, which IC50 [3] is on record?
Its IC50 is 633 nM.

And the IC50 [1]?
Its IC50 is 3730 nM.

With `CO[C@H]1CC[C@H](Nc2ccn3ncc(-c4cccc(Cl)c4)c3n2)CC1` as the compound, how does the IC50 [1] read?
The IC50 was 1020 nM.

For `O=C1CCN(c2ccn3ncc(-c4cccc(Cl)c4)c3n2)CC1`, which IC50 [3] is on record?
The IC50 was 168 nM.

And the IC50 [1]?
The IC50 was 564 nM.

For `CC(C)(O)[C@H]1CC[C@H](Nc2ccn3ncc(-c4cccc(Cl)c4)c3n2)CC1`, which IC50 [4] is on record?
The IC50 was over 30000 nM.

And the inhibition [5]?
The inhibition was over 90%.

And the inhibition [6]?
Its inhibition is over 50%.

What about the inhibition [7] of the same compound?
Its inhibition is over 80%.

What about the EC50 [8] of the same compound?
Its EC50 is 600 nM.

What about the inhibition [9] of the same compound?
The inhibition was over 50%.

And the inhibition [10]?
The inhibition was 96%.

What about the inhibition [11] of the same compound?
The inhibition was over 50%.

What about the inhibition [12] of the same compound?
Its inhibition is over 50%.

And the IC50 [1]?
The IC50 was 228 nM.

What about the inhibition [13] of the same compound?
The inhibition was over 50%.

What about the inhibition [14] of the same compound?
The inhibition was over 80%.

And the inhibition [15]?
The inhibition was over 80%.

And the inhibition [16]?
The inhibition was over 90%.

What about the EC50 [17] of the same compound?
Its EC50 is 914 nM.

What about the inhibition [18] of the same compound?
The inhibition was over 98%.

What about the inhibition [19] of the same compound?
The inhibition was over 80%.

And the inhibition [20]?
Its inhibition is over 80%.

And the inhibition [21]?
The inhibition was over 50%.

What about the IC50 [2] of the same compound?
Its IC50 is 125 nM.

What about the inhibition [22] of the same compound?
Its inhibition is over 50%.

Which IC50 [1] does the source give for `CC(C)(O)[C@H]1CC[C@H](Nc2ccn3ncc(-c4cccc(OC(F)(F)F)c4)c3n2)CC1` here?
Its IC50 is 4090 nM.

With `CO[C@H]1CC[C@H](Nc2ccn3ncc(-c4cccc(C(F)(F)F)c4)c3n2)CC1` as the compound, how does the IC50 [1] read?
The IC50 was 4660 nM.
